Common to all, as to format: functional
Test [1] concerns Rattus norvegicus. The experiment in a line: Anesthetic effect in iv dosed Sprague-Dawley rat assessed as time required to walk. The gist of the method:
(§1)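 Adult female Sprague-Dawley rats (~350–450 g), restrained, tail marginal vein cannulated; drug at 10 mg/ml given by continuous iv infusion, initially 20 mg/kg/min until pedal withdrawal reflex score PWR = 1, then 6.7 mg/kg/min titrated up-and-down to keep dorsal recumbency and PWR = 1 to 10 min before cessation. Three rats per study, each its own ketamine control; randomised order, ≥1 h recovery between experiments.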

In test [2] the test system is Rattus norvegicus. The experiment in a line: Anesthetic effect in iv dosed Sprague-Dawley rat assessed as duration of recovery of righting reflex. The gist of the method:
as §1

Test [3] has as its system Rattus norvegicus. The experiment in a line: Analgesic effect in iv dosed Sprague-Dawley rat assessed as dose required to cause pedal withdrawal reflex. The gist of the method:
as §1

The test system of test [4] is Rattus norvegicus. The experiment in a line: Analgesic effect in iv dosed Sprague-Dawley rat assessed as time required to cause pedal withdrawal reflex. In a few lines: as §1
The test system of test [5] is Rattus norvegicus. The experiment in a line: Anesthetic effect in iv dosed Sprague-Dawley rat assessed as dose required to cause loss of righting reflex. The gist of the method: as §1
Test [6] deals with Rattus norvegicus. The experiment in a line: Anesthetic effect in iv dosed Sprague-Dawley rat assessed as duration of loss of righting reflex. The gist of the method: as §1

For 20 compounds, Time and Activity results are on record in ChEMBL document CHEMBL2417519, “Structure-activity relationships for ketamine esters as short-acting anaesthetics” (Bioorg Med Chem, 2013).

For the compound `CN(C)[C@]1(c2ccccc2Cl)CCCCC1=O.Cl`, the Time amounted to 1215 s in the test with Rattus norvegicus [1], 880 s in the test with Rattus norvegicus [2], 103 s with Rattus norvegicus [4] and 94 s in the test on Rattus norvegicus [6]. Further, the results for the Activity with Rattus norvegicus [3] and with Rattus norvegicus [5] were 35 mg/kg and 32 mg/kg, respectively.

Take `Cl.O=C1CCCC[C@]1(NCCCO)c1ccccc1Cl`: the Time came to 588 s in the test on Rattus norvegicus [1], 341 s in the test on Rattus norvegicus [2], 102 s in the test with Rattus norvegicus [4] and 59 s with Rattus norvegicus [6]. For the same compound, the Activity with Rattus norvegicus [3] is 34 mg/kg; in the test on Rattus norvegicus [5] it was 21 mg/kg.

Regarding `CC(=O)OCCCN[C@]1(c2ccccc2Cl)CCCCC1=O.Cl`, the values for the Activity in the test with Rattus norvegicus [3] and in the test with Rattus norvegicus [5] were 34 mg/kg and 26 mg/kg, respectively. Moreover, the Time in the test with Rattus norvegicus [6] was found to be 81 s.

Take `CCOC(=O)CCN[C@]1(c2ccccc2Cl)CCCCC1=O.Cl`: the Time in the test on Rattus norvegicus [1] is 80 s; in the test on Rattus norvegicus [2] it was 62 s; in the test on Rattus norvegicus [4], 185 s; in the test with Rattus norvegicus [6], 171 s. Further, the Activity was found to be 62 mg/kg in the test on Rattus norvegicus [3] and 59 mg/kg in the test on Rattus norvegicus [5].

`CC(C)OC(=O)CCN[C@]1(c2ccccc2Cl)CCCCC1=O.Cl`: the Time with Rattus norvegicus [2] stood at 15 s. The values for the Activity in the test on Rattus norvegicus [3] and with Rattus norvegicus [5] were 84 mg/kg and 74 mg/kg, respectively.

As to `CC(C)OC(=O)CCN[C@@]1(c2ccccc2Cl)CCCCC1=O.Cl`, the Time in the test with Rattus norvegicus [1] amounted to 900 s; in the test with Rattus norvegicus [2] it was 0 s; in the test with Rattus norvegicus [4], 190 s; in the test on Rattus norvegicus [6] it was 170 s. Further, the results for the Activity in the test with Rattus norvegicus [3] and in the test with Rattus norvegicus [5] were 82 mg/kg and 71 mg/kg, respectively.

With `CCCOC(=O)CCNC1(c2ccccc2Cl)CCCCC1=O.Cl` (racemic), the Time with Rattus norvegicus [1] is listed as 0 s; in the test with Rattus norvegicus [2], 0 s; with Rattus norvegicus [4], 420 s; in the test with Rattus norvegicus [6], 404 s. The Activity was 136 mg/kg with Rattus norvegicus [3] and 131 mg/kg in the test with Rattus norvegicus [5].

As to `CCOC(=O)CCCNC1(c2ccccc2Cl)CCCCC1=O.Cl` (racemic), the Time came to 170 s in the test with Rattus norvegicus [1], 95 s with Rattus norvegicus [2] and 70 s in the test with Rattus norvegicus [6]. The Activity in the test with Rattus norvegicus [3] worked out at 44 mg/kg; with Rattus norvegicus [5], 24 mg/kg.

Turning to `CC(C)OC(=O)CCCNC1(c2ccccc2Cl)CCCCC1=O.Cl` (racemic), the results for the Time with Rattus norvegicus [1] and in the test on Rattus norvegicus [2] were 110 s and 37 s, respectively. Besides, the Activity amounted to 66 mg/kg in the test on Rattus norvegicus [3] and 42 mg/kg with Rattus norvegicus [5].

Consider `CCCOC(=O)CCCNC1(c2ccccc2Cl)CCCCC1=O.Cl` (racemic), for which the Time came to 65 s in the test with Rattus norvegicus [1], 10 s in the test on Rattus norvegicus [2], 558 s with Rattus norvegicus [4] and 329 s in the test with Rattus norvegicus [6]. The Activity in the test with Rattus norvegicus [3] worked out at 209 mg/kg; with Rattus norvegicus [5], 137 mg/kg.

Take `CCOC(=O)CCCCNC1(c2ccccc2Cl)CCCCC1=O.Cl` (racemic): the Time was 112 s in the test with Rattus norvegicus [1] and 97 s in the test with Rattus norvegicus [6]. The Activity in the test with Rattus norvegicus [3] was determined as 57 mg/kg; with Rattus norvegicus [5], 34 mg/kg.

In the case of `CC(C)OC(=O)CCCCNC1(c2ccccc2Cl)CCCCC1=O.Cl` (racemic), the figures for the Time with Rattus norvegicus [1] and in the test with Rattus norvegicus [2] were 320 s and 180 s, respectively. In addition, the Activity in the test on Rattus norvegicus [3] and with Rattus norvegicus [5] was 38 mg/kg in each case.

For `CCCOC(=O)CCCCNC1(c2ccccc2Cl)CCCCC1=O.Cl` (racemic), the Time stood at 90 s in the test with Rattus norvegicus [1], 45 s with Rattus norvegicus [2], 277 s with Rattus norvegicus [4] and 271 s with Rattus norvegicus [6]. Besides, the Activity in the test with Rattus norvegicus [3] was 83 mg/kg; in the test with Rattus norvegicus [5] it was 82 mg/kg.

As to `CN(C)C1(c2ccccc2Cl)CCCCC1=O.Cl` (racemic), the Time in the test with Rattus norvegicus [1] was 1740 s; in the test on Rattus norvegicus [2], 1500 s; in the test on Rattus norvegicus [4], 130 s; in the test with Rattus norvegicus [6], 125 s. Also, the Activity with Rattus norvegicus [3] and in the test on Rattus norvegicus [5] was 43 mg/kg in each case.

Turning to `CCOC(=O)CCN(C)C1(c2ccccc2Cl)CCCCC1=O` (racemic), the Time was 0 s in the test with Rattus norvegicus [1], 0 s in the test on Rattus norvegicus [2], 290 s with Rattus norvegicus [4] and 280 s in the test on Rattus norvegicus [6]. Moreover, the Activity turned out to be 99 mg/kg in the test with Rattus norvegicus [3] and 95 mg/kg in the test with Rattus norvegicus [5].

Consider `CCOC(=O)CCCN(C)C1(c2ccccc2Cl)CCCCC1=O.Cl` (racemic), for which the Time is given as 0 s in the test on Rattus norvegicus [1], 0 s in the test on Rattus norvegicus [2], 600 s with Rattus norvegicus [4] and 600 s with Rattus norvegicus [6].

With `COC(=O)CCCCN(C)C1(c2ccccc2Cl)CCCCC1=O` (racemic), the Time was determined as 0 s in the test with Rattus norvegicus [2] and 420 s in the test on Rattus norvegicus [6].

For `CCOC(=O)CCNC1(c2ccccc2Cl)CCCCC1=O.Cl` (racemic), the Activity in the test with Rattus norvegicus [3] stood at 55 mg/kg; with Rattus norvegicus [5], 48 mg/kg.

For the compound `CC(C)OC(=O)CCNC1(c2ccccc2Cl)CCCCC1=O.Cl` (racemic), the Time with Rattus norvegicus [2] was determined as 83 s. The Activity in the test with Rattus norvegicus [3] was determined as 37 mg/kg; in the test with Rattus norvegicus [5] it was 33 mg/kg.

Consider `CNC1(c2ccccc2Cl)CCCCC1=O` (racemic) [KETAMINE], for which the Time is listed as 900 s in the test with Rattus norvegicus [1], 480 s in the test with Rattus norvegicus [2], 60 s with Rattus norvegicus [4] and 51 s in the test with Rattus norvegicus [6]. The Activity was 21 mg/kg with Rattus norvegicus [3] and 17 mg/kg with Rattus norvegicus [5].
